# Test results from ChEMBL document CHEMBL3856197 (Eur J Med Chem, 2016).
# Calls of active or inactive are those of the source. No cut-off for these calls is given here.
# How the values were obtained:
# [1] = Growth inhibition of BMOL-T cells assessed as increase in doubling time at 10 uM after 2 days relative to control; assay type: functional, Mus musculus; parameters: scale not given: the % may be the effect or the level left
# In short: (§1)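 BMOL-NT (low passage, p<15) or BMOL-T (p>30) mouse liver progenitor cells in Williams' E medium. Seeded at 1,500 (NT) or 1,000 (T) cells per well, allowed to attach, then compound added as 2x solution to 1x final. Cellavista imaging twice daily for 5 days or until 80% confluent. Log % well coverage plotted against time; doubling time taken from log-phase linear portion.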
# [2] = target: T1, Nuclear factor NF-kappa-B p100 subunit (Mus musculus) (UniProt Q9WTK5); test: Inhibition of NF-kappaB2 in BMOL-T cells assessed as reduction in p52 formation by western blot analysis relative to control; assay type: cell-based; conditions: concentration not given here
# T1 sequence (whole entry): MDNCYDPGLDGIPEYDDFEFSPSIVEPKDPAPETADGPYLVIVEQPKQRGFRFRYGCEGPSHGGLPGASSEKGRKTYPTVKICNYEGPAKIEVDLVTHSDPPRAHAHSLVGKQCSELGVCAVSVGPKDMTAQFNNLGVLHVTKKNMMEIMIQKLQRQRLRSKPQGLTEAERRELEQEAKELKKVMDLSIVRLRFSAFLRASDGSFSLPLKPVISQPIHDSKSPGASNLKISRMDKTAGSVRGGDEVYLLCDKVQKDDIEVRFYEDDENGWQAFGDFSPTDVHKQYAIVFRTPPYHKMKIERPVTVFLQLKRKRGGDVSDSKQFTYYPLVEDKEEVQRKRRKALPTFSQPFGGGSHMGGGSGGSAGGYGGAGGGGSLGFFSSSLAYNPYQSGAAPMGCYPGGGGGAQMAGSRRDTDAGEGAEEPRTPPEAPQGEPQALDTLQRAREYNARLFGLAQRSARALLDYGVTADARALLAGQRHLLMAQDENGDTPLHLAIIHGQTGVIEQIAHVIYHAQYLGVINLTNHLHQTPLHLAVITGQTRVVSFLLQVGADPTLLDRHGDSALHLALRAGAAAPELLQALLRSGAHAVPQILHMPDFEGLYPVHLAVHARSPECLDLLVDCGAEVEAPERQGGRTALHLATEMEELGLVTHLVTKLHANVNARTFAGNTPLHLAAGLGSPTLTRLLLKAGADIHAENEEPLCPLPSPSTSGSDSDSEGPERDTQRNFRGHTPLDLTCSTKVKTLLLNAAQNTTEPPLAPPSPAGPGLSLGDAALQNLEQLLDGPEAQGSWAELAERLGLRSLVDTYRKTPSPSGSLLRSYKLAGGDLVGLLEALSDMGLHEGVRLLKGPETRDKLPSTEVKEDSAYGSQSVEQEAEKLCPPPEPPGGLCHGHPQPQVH
# In short: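 BMOL-T cells exposed to compound as in the growth assay, lysed in DISC buffer. Western blot with primary antibodies overnight and HRP secondaries 1 h, all diluted in 5% skim milk in TBS-T, chemiluminescent detection. Bands normalised to β-actin; p52/p100 ratio and phospho-p65 compared with control.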
# [3] = Antimitotic activity against BMOL-NT cells assessed as reduction in mitotic index at 10 uM measured after 3 days by phosphohistone H3 staining-based method; assay type: cell-based; parameters: scale not given: the % may be the effect or the level left; conditions: mouse, 72 h
# In short: (§2)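 BMOL-NT or BMOL-T cells, compound at 10 μM for three days. Fixed in 4% paraformaldehyde/0.1% Triton X-100, then phospho-histone H3 antibody 60 min at room temperature with nuclear counterstain, Cellavista imaging. Colcemid 1 μg/mL overnight as positive control. Mitotic index is % positive cells per well, mean of replicate wells, three cell lots.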
# [4] = Growth inhibition of BMOL-T cells assessed as increase in doubling time at 8 uM after 2 days relative to control; assay type: functional, Mus musculus; parameters: scale not given: the % may be the effect or the level left; in short: as §1
# [5] = Anticancer activity against BMOL-T cells assessed as doubling time at 0 to 6 uM; assay type: functional, Mus musculus; in short: as §1
# [6] = Antimitotic activity against BMOL-T cells assessed as mitotic index at 10 uM measured after 3 days by phosphohistone H3 staining-based method relative to control; assay type: functional, Mus musculus; in short: as §2
# Mus musculus [7] = organism: Mus musculus; test: Cytotoxicity against BMOL-NT cells assessed as doubling time at 0 to 10 uM; assay type: toxicity, cell-based; in short: as §1
# [8] = Anticancer activity against BMOL-T cells assessed as doubling time at 8 uM; assay type: functional, Mus musculus; in short: as §1
# [9] = Growth inhibition of BMOL-NT cells; assay type: cell-based; conditions: mouse; in short: as §1
# Mus musculus [10] = organism: Mus musculus; test: Cytotoxicity against BMOL-NT cells assessed as cell growth inhibition at 10 uM; assay type: toxicity, cell-based; in short: as §1
# BMOL-T [11] = test: Anticancer activity against BMOL-T cells assessed as cell growth inhibition at 10 uM; assay type: functional, cell-based; conditions: Mus musculus; in short: as §1
# [12] = Induction of apoptosis in BMOL-NT cells assessed as increase in fragmented DNA at 10 uM measured after 3 days relative to control; assay type: cell-based; conditions: mouse, 72 h
# In short: (§3)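 BMOL-NT or BMOL-T cells, compound at 10 μM for three days. Fixed in 4% paraformaldehyde/0.1% Triton X-100, DNA fragmentation labelling reaction 60 min at 37 °C, nuclear dye 5 min, Cellavista imaging. Cisplatin 8 μg/mL for 24 h as positive control. Apoptotic index is % cells with fragmented DNA per well, three cell lots.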
# [13] = Growth inhibition of BMOL-T cells; assay type: functional; conditions: Mus musculus; in short: as §1
# [14] = Induction of apoptosis in BMOL-T cells assessed as increase in fragmented DNA at 10 uM measured after 3 days relative to control; assay type: functional, Mus musculus; in short: as §3
# [15] = Anticancer activity against BMOL-T cells assessed as doubling time at 10 uM; assay type: functional, Mus musculus; in short: as §1
# Mus musculus [16] = organism: Mus musculus; test: Cytotoxicity against BMOL-NT cells assessed as induction of cell death up to 100 uM; assay type: toxicity, cell-based
# In short: (§4)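 Mouse bipotential oval (liver progenitor) line BMOL-NT (passage <15) grown in Williams' E medium with 5% FBS, EGF, IGF-II and insulin. Plated at 1,500 cells/well; next day compound added as a 2x solution to give 1x final. Confluency imaged on Cellavista twice daily for 5 days or until 80% confluent. Growth curves plotted from log confluency; doubling time taken from the log-phase linear portion.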
# Mus musculus [17] = organism: Mus musculus; test: Cytotoxicity against BMOL-NT cells assessed as induction of cell death at 100 uM; assay type: toxicity, cell-based; in short: as §4
# [18] = Growth inhibition of BMOL-T cells assessed as doubling time at 2 uM (reference value: 27 to 34 hrs); assay type: functional, Mus musculus; in short: as §1
# [19] = Growth inhibition of BMOL-NT cells assessed as doubling time at 4 uM (reference value: 29 to 32.5 hrs); assay type: cell-based; conditions: mouse; in short: as §1
# [20] = Growth inhibition of BMOL-NT cells assessed as population doubling time at 0.5 uM (reference value: 29 to 32.5 hrs); assay type: cell-based; conditions: mouse; in short: as §1
# [21] = Growth inhibition of BMOL-T cells assessed as doubling time at 1 uM (reference value: 27 to 34 hrs); assay type: functional, Mus musculus; in short: as §1
# [22] = Growth inhibition of BMOL-NT cells assessed as increase in doubling time at 10 uM after 2 days relative to control; assay type: cell-based; parameters: scale not given: the % may be the effect or the level left; conditions: mouse, 48 h; in short: as §1
# [23] = Growth inhibition of BMOL-NT cells assessed as population doubling time at 1 uM (reference value: 29 to 32.5 hrs); assay type: cell-based; conditions: mouse; in short: as §1
# [24] = Growth inhibition of BMOL-T cells assessed as doubling time at 0.5 uM (reference value: 27 to 34 hrs); assay type: functional, Mus musculus; in short: as §1
# [25] = Growth inhibition of BMOL-NT cells assessed as doubling time at 10 uM (reference value: 29 to 32.5 hrs); assay type: cell-based; conditions: mouse; in short: as §1
# [26] = Growth inhibition of BMOL-T cells assessed as doubling time at 10 uM (reference value: 27 to 34 hrs); assay type: functional, Mus musculus; in short: as §1
# [27] = test system: BMOL-NT cells (Mus musculus); test: Growth inhibition of BMOL-NT cells at 10 uM after 2 days relative to control; conditions: 48 h, read-out: GI
# [28] = Growth inhibition of BMOL-NT cells assessed as increase in doubling time at 8 uM after 2 days relative to control; assay type: cell-based; parameters: scale not given: the % may be the effect or the level left; conditions: mouse, 48 h; in short: as §1
# [29] = Growth inhibition of BMOL-NT cells assessed as doubling time at 8 uM (reference value: 29 to 32.5 hrs); assay type: cell-based; conditions: mouse; in short: as §1
# [30] = Growth inhibition of BMOL-T cells assessed as doubling time at 8 uM (reference value: 27 to 34 hrs); assay type: functional, Mus musculus; in short: as §1
# [31] = Growth inhibition of BMOL-NT cells assessed as population doubling time at 2 uM (reference value: 29 to 32.5 hrs); assay type: cell-based; conditions: mouse; in short: as §1
# BMOL-T [32] = test: Anticancer activity against BMOL-T cells assessed as cell growth inhibition at 100 uM; assay type: functional, cell-based; conditions: Mus musculus; in short: as §1
structure (smiles),measurement,setting,value
CC(C)c1ccc(Nc2cccc3c2C(=O)N(C2CCC(=O)NC2=O)C3=O)cc1 (stereo not drawn),Activity,[1],26 - 27%
same,inhibition,[2],30%
same,Activity,[3],Non-Toxic
same,Activity,[4],11%
same,Time,[5],23 h
same,Activity,[6],34%
same,Time,Mus musculus [7],31 h
same,Time,[8],26 h
same,GI50,[9],60 µM
same,Activity,Mus musculus [10],Non-Toxic
same,growth inhibition (GI),BMOL-T [11],Active
same,fold change (FC),[12],1.5
same,GI50,[13],40 µM
same,fold change (FC),[14],1.6 - 4
same,Time,[15],30 h
O=CC#Cc1cccc2c1C(=O)N(C1CCC(=O)NC1=O)C2=O (racemic),Activity,Mus musculus [16],Non-Toxic
O=C1CCC(N2C(=O)c3ccccc3C2=O)C(=O)N1 (stereo not drawn) [THALIDOMIDE],Activity,Mus musculus [17],Toxic
same,GI50,[9],100 µM
CNC(=O)c1cc(Oc2ccc(NC(=O)Nc3ccc(Cl)c(C(F)(F)F)c3)cc2)ccn1 [SORAFENIB],Activity,[1],193 - 235%
same,Time,[18],34.4 to 35 h
same,Time,[19],37.4 to 37.9 h
same,Time,[20],31.9 to 32.5 h
same,Activity,[3],66 to 87%
same,Activity,[4],36 - 144%
same,Time,[21],33.2 to 34.2 h
same,Activity,[22],101 to 134%
same,Activity,[6],62%
same,Time,[23],32.5 to 34.7 h
same,Time,[24],28.05 to 35 h
same,Time,[25],68 h
same,Time,[26],79 h
same,inhibition of growth at 10 µM,[27],70%
same,fold change (FC),[12],2.5 to 18.1
same,Activity,[28],100 to 128%
same,Time,[29],58 to 74 h
same,Time,[30],65 to 66 h
same,fold change (FC),[14],38
same,Time,[31],33.3 to 33.7 h
CCCCCc1ccc(Nc2cccc3c2C(=O)N(C2CCC(=O)NC2=O)C3=O)cc1 (stereo not drawn),growth inhibition (GI),BMOL-T [32],Active
same,Activity,Mus musculus [17],Toxic
same,GI50,[9],100 µM
same,GI50,[13],100 µM
O=CC#Cc1ccc2c(c1)C(=O)N(C1CCC(=O)NC1=O)C2=O (stereo not drawn),Activity,Mus musculus [16],Non-Toxic
CC(C)(C)c1ccc(Nc2ccc3c(c2)C(=O)N(C2CCC(=O)NC2=O)C3=O)cc1 (stereo not drawn),growth inhibition (GI),BMOL-T [32],Active
same,Activity,Mus musculus [17],Toxic
same,GI50,[9],100 µM
same,GI50,[13],100 µM
Nc1cccc2c1CN(C1CCC(=O)NC1=O)C2=O (stereo not drawn) [LENALIDOMIDE],Activity,Mus musculus [17],Toxic
same,GI50,[9],100 µM
CCCCCc1ccc(Nc2ccc3c(c2)C(=O)N(C2CCC(=O)NC2=O)C3=O)cc1 (stereo not drawn),GI50,[9],60 µM
same,Activity,Mus musculus [10],Non-Toxic
same,growth inhibition (GI),BMOL-T [11],Active
same,GI50,[13],60 µM
